Experimental data pooled from the literature.
Lines come from different studies, so protocols differ.

N=C(N)c1ccc(OCCCCCOc2ccc(C(=N)N)cc2)cc1 — IC50 (L6; cell growth or viability, resazurin; 70 h): 7.6 µM
Nc1ccn([C@@H]2CS[C@H](CO)O2)c(=O)n1 — CC50 (HepG2.2.15; cell growth or viability, MTT; 6 days): > 1000 µM
CCCC(=O)Nc1cccc(NC(=O)c2ccccc2Br)c1 — compound remaining (chemical stability; mouse, plasma; 5 µM, 5 h, pH 7.4): 2%
O=[N+]([O-])c1ccc(-c2nc3cccc(O)c3[nH]2)o1 — CC50 (CEM-SS; cell growth or viability, resazurin; 72 h): 90 µM
Nc1nc(-c2ccc(NC(=O)Nc3ccc(-c4c[nH]c(N)n4)c(F)c3)cc2F)c[nH]1 — compound remaining (metabolic stability; human, liver microsomes; 5 µM, 1 h, pH 7.4): > 80%
Oc1c(-n2ccnn2)cnn1-c1cc(N2CCOCC2)ncn1 — clearance (female monkey, plasma; intravenous, 1 mg/kg): 11.7 mL/min/kg
C=C(C)[C@H](CC=C(C)C)Cc1c(O)cc(O)c2c1O[C@H](c1ccccc1O)CC2=O — IC50 (COLO 205; cell growth or viability, MTT; 48 h): 28.1 µM
CC(=O)c1ccc2c(c1)N(CCCN(C)C)c1ccccc1S2 — CC50 (CEM-SS; cell growth or viability, XTT; 6 days): 18 µM
CCC(=O)C[C@H](O)C[C@@H](C)C[C@H](NC(=O)[C@@H]1C[C@H](C)CN1C(=O)/C=C/[C@@H](C)CC)C(=O)N[C@H](C(=O)NC(C)(C)C(=O)N[C@@H](CC(C)C)C(=O)N[C@@H](CC(C)C)C(=O)NC(C)(C)C(=O)NC(C)(C)C(=O)NCCC(=O)N[C@@H](C)CN(C)C)[C@H](O)C(C)C — IC50 (L6; cell growth or viability, resazurin; 68 h): 0.259 µM
Nc1nc(-c2cc(F)cc(NC(=O)Nc3cc(F)cc(-c4c[nH]c(N)n4)c3)c2)c[nH]1 — compound remaining (metabolic stability; human, liver microsomes; 5 µM, 1 h, pH 7.4): > 80%
COc1cccc2c1C(=O)c1c(O)c3c(c(O)c1C2=O)C[C@@](O)(C(=O)CO)C[C@@H]3O[C@H]1C[C@H](N)[C@H](O)[C@H](C)O1 — IC50 (COLO 205; cell growth or viability, MTT; 48 h): 0.5 µM
O=C(CCCO)N1N=C(c2c(-c3ccc(Cl)cc3)c3ccccc3[nH]c2=O)CC1c1ccc(Cl)cc1 (stereo not drawn) — compound remaining (metabolic stability; human, liver microsomes; 1 µM, 10 min, pH 7.4): 52%
